What all share (assay type): functional
Test [1] concerns Mycobacterium avium. Kind of test: Inhibition of growth of Mycobacterium avium (ATCC 25291) was determined using microplate alamar blue assay at 50 ug/mL concentration with compound dissolved in DMSO. The method, boiled down: (§1)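 MABA in 7H9GC medium; M. bovis BCG or M. avium ATCC 25291 frozen inocula at 2.5 × 10⁵ CFU/mL final, 100× DMSO stocks diluted into medium. Incubated 6 days, then alamar blue plus 20% Tween-80 added once bacteria-only wells turned pink, read 24 h later by fluorescence. % inhibition = […]. Triplicate wells, three experiments, mean reported.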
On the technique in general: The colour change of resazurin is a common sign of viable cells or microbes.

Test [2] relates to Mycobacterium avium. As to the kind of experiment: Inhibition of growth of Mycobacterium avium (ATCC 25291) was determined using microplate alamar blue assay at 100 ug/mL concentration with compound dissolved in DMSO. The method, boiled down: as §1
The subject of test [3] is Mycobacterium avium. Kind of test: Minimum inhibitory concentration against Mycobacterium avium (ATCC 25291). A digest of the protocol:
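Alamar blue microplate assay in 7H9GC. BCG or M. avium ATCC 25291 at 2.5 × 10⁵ CFU/mL final, exposed to compound at 100, 50, 10 and 1 µg/mL in triplicate. Reagent added after 6+ days once growth controls turned pink, read after 24 h visually and by fluorescence. MIC₉₀ taken as the lowest concentration giving ~90% growth inhibition.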

For test [4], the system named is Mycobacterium avium. Kind of test: Inhibition of growth of Mycobacterium avium (ATCC 25291) was determined using microplate alamar blue assay at 2 ug/mL concentration with compound dissolved in DMSO.
The subject of test [5] is Mycobacterium avium. Kind of test: Inhibition of growth of Mycobacterium avium (ATCC 25291) was determined using microplate alamar blue assay at 10 ug/mL concentration with compound dissolved in DMSO. The method, boiled down: as §1

≈ marks a conversion by molar mass, not a printed value.

What is called inhibition is the share of the control response that was lost under treatment. For `CCCCCCCCCCCCC#Cc1cn([C@H]2C[C@H](O)[C@@H](CO)O2)c(=O)[nH]c1=O`, the inhibition at 50 µg/mL in test [1] was determined as 30%. Also, the inhibition at 100 µg/mL in test [2] came to 75%.

One may read the MIC90 as an inhibitory concentration at the 90% level, which refers to growth in some studies and to a panel of isolates in others. In test [3], `CC[C@H]1OC(=O)[C@H](C)[C@@H](O[C@H]2C[C@@](C)(OC)[C@@H](O)[C@H](C)O2)[C@H](C)[C@@H](O[C@@H]2O[C@H](C)C[C@H](N(C)C)[C@H]2O)[C@](C)(OC)C[C@@H](C)C(=O)[C@H](C)[C@@H](O)[C@]1(C)O` [CLARITHROMYCIN] came in with an MIC90 of 2 mg/L (≈ 2.67 µM). The inhibition at 2 µg/mL in test [4] was 95%.

For the compound `CCCCCCCCC#Cc1cn([C@H]2C[C@H](O)[C@@H](CO)O2)c(=O)nc1N`, the inhibition at 10 µg/mL in test [5] amounted to 20%. Besides, the inhibition at 50 µg/mL in test [1] is 50%. Besides, the inhibition at 100 µg/mL in test [2] is 75%.

With `CCCCCCCCCCC#Cc1cn([C@H]2C[C@H](O)[C@@H](CO)O2)c(=O)[nH]c1=O`, in test [1], the inhibition at 50 µg/mL worked out at 0%. Besides, the inhibition at 100 µg/mL in test [2] amounted to 75%.

For the compound `CCCCCCCCCCC#Cc1cn([C@H]2C[C@H](O)[C@@H](CO)O2)c(=O)nc1N`, the MIC90 in test [3] amounted to 100 mg/L (≈ 255 µM). Besides, the inhibition at 10 µg/mL in test [5] was determined as 10%. For the same compound, the inhibition at 50 µg/mL in test [1] was 60%. In test [2], the inhibition at 100 µg/mL stood at 100%.

Turning to `CO[C@H]1/C=C/O[C@@]2(C)Oc3c(C)c(O)c4c(O)c(c(/C=N/N5CCN(C)CC5)c(O)c4c3C2=O)NC(=O)/C(C)=C\C=C\[C@H](C)[C@H](O)[C@@H](C)[C@@H](O)[C@@H](C)[C@H](OC(C)=O)[C@@H]1C` [RIFAMPIN], in test [3], the MIC90 is 2 mg/L (≈ 2.43 µM). Moreover, in test [4], the inhibition at 2 µg/mL was 90%.

`CCCCCC#Cc1cn([C@H]2C[C@H](O)[C@@H](CO)O2)c(=O)[nH]c1=O`: in test [2], the inhibition at 100 µg/mL came out at 25%.

On to `CCCCCCCCC#Cc1cn([C@H]2C[C@H](O)[C@@H](CO)O2)c(=O)[nH]c1=O`, for which, in test [2], the inhibition at 100 µg/mL came to 30%.

For the origin of these results see ChEMBL document CHEMBL1140381, “Design and studies of novel 5-substituted alkynylpyrimidine nucleosides as potent inhibitors of mycobacteria” (2005).
